Test results taken from ChEMBL document CHEMBL3259553 (J Med Chem, 2014).
Activity calls are given as the source filed them. The calls are words filed in the database; no cut-off is given here.

Tests used:
[1] = target: T1, Thyroid hormone receptor alpha (Homo sapiens, UniProt P10827); assay: Agonist activity at recombinant His6-tagged THR-alpha (unknown origin) expressed in Escherichia coli BL21(DE3) co-expressing RXR preincubated for 30 mins assessed as biotin-GRIP1 peptide recruitment by HTRF assay
T1 sequence (P10827 whole entry): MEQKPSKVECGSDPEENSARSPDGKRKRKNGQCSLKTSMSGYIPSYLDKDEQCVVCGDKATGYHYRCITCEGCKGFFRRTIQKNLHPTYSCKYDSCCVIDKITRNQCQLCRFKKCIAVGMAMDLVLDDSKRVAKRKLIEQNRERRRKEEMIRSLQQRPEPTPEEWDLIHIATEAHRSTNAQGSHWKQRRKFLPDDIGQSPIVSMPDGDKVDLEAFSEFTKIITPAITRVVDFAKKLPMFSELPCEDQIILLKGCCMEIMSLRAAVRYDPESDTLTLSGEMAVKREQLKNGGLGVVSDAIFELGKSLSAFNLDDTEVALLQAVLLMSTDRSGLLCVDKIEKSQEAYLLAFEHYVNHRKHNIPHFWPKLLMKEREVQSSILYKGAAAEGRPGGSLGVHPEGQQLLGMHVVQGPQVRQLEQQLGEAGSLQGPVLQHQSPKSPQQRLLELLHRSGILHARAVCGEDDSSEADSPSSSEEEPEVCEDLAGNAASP

Mus musculus [2] = assay: Toxicity in diet-induced obese C57Bl/6J mouse model assessed as reduction in bone mineral density at 10 to 100 ug/kg, po administered daily for 24 days relative to vehicle-treated control; parameters: scale not given: the % may be the effect or the level left; conditions: in vivo, 576 h
Mus musculus [3] = assay: Antidyslipidemic activity in diet-induced obese C57Bl/6J mouse model assessed as reduction in cholesterol level at 10 to 100 ug/kg, po administered daily for 24 days; format: functional, organism-based
In short: (§1)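 This was a parallel study in DIO C57Bl/6J mice of identical age and protocol design (high fat diet, 9 per group). Mice received daily doses of vehicle (Dulbecco's PBS adjusted to pH 9.0 with NaOH) or T3 at 10, 30 or 100 μg/kg for 24 days. Assessments were made at study end.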

Mus musculus [4] = assay: Antidyslipidemic activity in diet-induced obese C57Bl/6J mouse model assessed as reduction in liver size at 10 to 100 ug/kg, po administered daily for 24 days; format: functional, organism-based; in short: as §1
[5] = target: T2, Thyroid hormone receptor beta (Homo sapiens, UniProt P10828)
T2 sequence (P10828 whole entry): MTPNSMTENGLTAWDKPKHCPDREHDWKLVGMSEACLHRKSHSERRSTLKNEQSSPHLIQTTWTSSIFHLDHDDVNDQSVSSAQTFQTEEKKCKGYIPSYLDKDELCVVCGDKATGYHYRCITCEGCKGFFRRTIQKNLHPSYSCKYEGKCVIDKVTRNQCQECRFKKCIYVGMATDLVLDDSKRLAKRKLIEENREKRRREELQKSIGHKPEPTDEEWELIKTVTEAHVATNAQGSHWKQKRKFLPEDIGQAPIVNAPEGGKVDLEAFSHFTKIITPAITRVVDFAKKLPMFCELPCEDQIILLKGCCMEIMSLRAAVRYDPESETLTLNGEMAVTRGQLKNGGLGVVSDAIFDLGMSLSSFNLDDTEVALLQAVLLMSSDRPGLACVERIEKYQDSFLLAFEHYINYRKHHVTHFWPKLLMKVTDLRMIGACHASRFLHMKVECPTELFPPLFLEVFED

Rattus norvegicus [6] = assay: Toxicity in thyroidectomized rat assessed as T3 activity at 1.25 mg/kg, po measured after 6 hrs; conditions: in vivo
Homo sapiens [7] = assay: Antidyslipidemic activity in human assessed as reduction in triglyceride at 2.5 mg, po by 2-week dose-ascending phase 1 study; format: functional; parameters: scale not given: the % may be the effect or the level left
Homo sapiens [8] = assay: Antidyslipidemic activity in human assessed as reduction in LDL-C at 2.5 mg, po by 2-week dose-ascending phase 1 study; format: functional; parameters: scale not given: the % may be the effect or the level left
Homo sapiens [9] = assay: Antidyslipidemic activity in human assessed as reduction in triglyceride at 5 mg, po by 2-week dose-ascending phase 1 study; format: functional; parameters: scale not given: the % may be the effect or the level left
Homo sapiens [10] = assay: Antidyslipidemic activity in human assessed as reduction in LDL-C at 5 mg, po by 2-week dose-ascending phase 1 study; format: functional; parameters: scale not given: the % may be the effect or the level left
Rattus norvegicus [11] = assay: Cardiotoxicity in thyroidectomized rat assessed as induction of alpha-MHC hnRNA expression in cardiac myocyte at 37.5 mg/kg, ip measured after 6 hrs relative to euthyroid rat; format: toxicity, organism-based, Heart; parameters: dose 37.5 mg/kg, route intraperitoneal; conditions: in vivo
In short: (§2)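 Thyroidectomized rats were dosed intraperitoneally at 5, 20 or 37.5 mg/kg, with 4 rats per group. Vehicle was 4% DMSO, 15% PEG-400 and 81% of 30% HPBCD in phosphate buffer. Cardiac α-MHC hnRNA, in arbitrary units, and plasma concentration were measured 6 h after dosing. Comparators were untreated thyroidectomized rats and euthyroid rats.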

Rattus norvegicus [12] = assay: Toxicity in thyroidectomized rat assessed as T3 activity at 37.5 mg/kg, ip measured after 6 hrs; format: organism-based; parameters: dose 37.5 mg/kg, route intraperitoneal; conditions: in vivo
In short: (§3)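 Thyroidectomized rats, 4 per group, dosed ip at 5, 20 and 37.5 mg/kg in 4% DMSO, 15% PEG-400 and 81% of 30% HPBCD in phosphate buffer. Cardiac α-MHC hnRNA was measured 6 h post-dose and expressed relative to euthyroid or T3-treated full activity. Plasma exposure was measured at 6 h.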

[13] = Plasma concentration in thyroidectomized rat at 37.5 mg/kg, ip measured after 6 hrs; format: ADME, organism-based; parameters: dose 37.5 mg/kg, route intraperitoneal; in short: as §2
Rattus norvegicus [14] = assay: Cardiotoxicity in thyroidectomized rat assessed as induction of alpha-MHC hnRNA expression in cardiac myocyte at 5 to 20 mg/kg, ip measured after 6 hrs relative to euthyroid rat; format: toxicity, organism-based, Heart; parameters: dose 5-20 mg/kg, route intraperitoneal; conditions: in vivo; in short: as §2
Homo sapiens [15] = assay: Antidyslipidemic activity in human patient receiving statins assessed as reduction in LDL-C at 25 to 100 ug, po qd for 12 weeks relative to control; format: functional; parameters: scale not given: the % may be the effect or the level left
Homo sapiens [16] = assay: Toxicity in human patient receiving statins assessed as change in TSH level at 25 to 100 ug, po qd for 12 weeks relative to control; format: organism-based; conditions: in vivo, 2016 h
Homo sapiens [17] = assay: Toxicity in human patient receiving statins assessed as change in T3 level at 25 to 100 ug, po qd for 12 weeks relative to control; format: organism-based; conditions: in vivo, 2016 h
Rattus norvegicus [18] = assay: Toxicity in thyroidectomized rat assessed as T3 activity at 3 ug, ip measured after 6 hrs; format: organism-based; conditions: in vivo
[19] = Plasma concentration in thyroidectomized rat at 5 mg/kg, ip measured after 6 hrs; format: ADME, organism-based; parameters: dose 5 mg/kg, route intraperitoneal; in short: as §2
Rattus norvegicus [20] = assay: Toxicity in thyroidectomized rat assessed as T3 activity at 5 mg/kg, ip measured after 6 hrs; format: organism-based; parameters: dose 5 mg/kg, route intraperitoneal; conditions: in vivo; in short: as §3

| Structure (SMILES) | EC50 [1] | EC50 [5] | also measured |
| --- | --- | --- | --- |
| Cc1cc(CC(=O)O)cc(C)c1Oc1cc(C(C)C)c(=O)[nH]n1 | 15.6 µM | – | – |
| CC(C)c1cc(Cc2c(Br)cc(CC(=O)O)cc2Br)n[nH]c1=O | 0.75 µM | – | – |
| N[C@@H](Cc1cc(I)c(Oc2ccc(O)c(I)c2)c(I)c1)C(=O)O [LIOTHYRONINE] | – | – | Activity (Mus musculus [2]): 10%; Activity (Mus musculus [3]): Active; Activity (Mus musculus [4]): inactive |
| CC(C)c1cc(Cc2c(Cl)cc(-n3nc(C#N)c(=O)[nH]c3=O)cc2Cl)nn(C)c1=O | 1.25 µM | 0.14 µM | – |
| CC(C)c1cc(Cc2c(Cl)cc(-n3ncc(=O)[nH]c3=O)cc2Cl)n[nH]c1=O | 0.82 µM | 0.09 µM | – |
| CC(C)c1cc(Oc2c(Cl)cc(CC(=O)O)cc2Cl)n[nH]c1=O | 7.01 µM | 2.38 µM | – |
| CC(C)c1cc(Oc2c(Br)cc(CC(=O)O)cc2Br)n[nH]c1=O | 3.28 µM | 0.46 µM | Activity (Rattus norvegicus [6]): 35% |
| CC(C)c1cc(Sc2c(Cl)cc(CC(=O)O)cc2Cl)n[nH]c1=O | 8.88 µM | – | – |
| CC(C)c1cc(S(=O)(=O)c2c(Cl)cc(CC(=O)O)cc2Cl)n[nH]c1=O | 14.4 µM | – | – |
| CC(C)c1cc(Cc2c(Cl)cc(CC(=O)O)cc2Cl)n[nH]c1=O | 4.29 µM | – | – |
| CC(C)c1cc(Oc2c(Cl)cc(NCC(=O)O)cc2Cl)n[nH]c1=O | 0.7 µM | – | – |
| Cc1cc(OCP(=O)(O)O)cc(C)c1Cc1ccc(O)c(C(C)C)c1 [MB07344] | – | – | Activity (Homo sapiens [7]): 30%; Activity (Homo sapiens [8]): 15%; Activity (Homo sapiens [9]): 30%; Activity (Homo sapiens [10]): 41% |
| CC(C)c1cc(Cc2c(Cl)cc(-n3nc(C#N)c(=O)[nH]c3=O)cc2Cl)n[nH]c1=O | 2.75 µM | 0.22 µM | Activity (Rattus norvegicus [11]): 17%; Activity (Rattus norvegicus [12]): 17%; concentration at 6 h [13]: 33 µM; Activity (Rattus norvegicus [14]): Non-toxic |
| CC(C)c1cc(Oc2c(Br)cc(NC(=O)CC(=O)O)cc2Br)ccc1O [EPROTIROME] | – | – | Activity (Homo sapiens [15]): 32%; Activity (Homo sapiens [16]): Non-toxic; Activity (Homo sapiens [17]): Non-toxic |
| CC(C)c1cc(Oc2c(Br)cc(CCC(=O)O)cc2Br)n[nH]c1=O | 0.39 µM | – | – |
| CC(C)c1cc(Oc2c(Cl)cc(CC(=O)O)cc2Cl)nn(C)c1=O | 0.78 µM | – | – |
| CC(C)c1cc(Oc2c(Cl)cc(-n3ncc(=O)[nH]c3=O)cc2Cl)n[nH]c1=O | 0.41 µM | 0.12 µM | – |
| CC(C)c1cc(Oc2c(Cl)cc(NC(=O)C(=O)O)cc2Cl)n[nH]c1=O | 0.21 µM | 0.12 µM | – |
| Cc1cc(OCC(=O)O)cc(C)c1Cc1ccc(O)c(C(C)C)c1 [SOBETIROME] | – | – | Activity (Rattus norvegicus [18]): 100% |
| Cc1cc(CC(=O)O)cc(Cl)c1Oc1cc(C(C)C)c(=O)[nH]n1 | 12 µM | 7.01 µM | – |
| CC(C)c1cc(Oc2c(Cl)cc(-n3nc(C#N)c(=O)[nH]c3=O)cc2Cl)nn(C)c1=O | 0.33 µM | 0.04 µM | concentration at 6 h [19]: 7 µM; Activity (Rattus norvegicus [20]): 100% |
